Bioassay records: PubChem, several laboratories
Autophagy HCS: autophagy modulation, high-content screen | 0.98% of 190,000 active | AID 463193 | MEF GFP-LC3 puncta imaging; test concentration mostly 10 µM | calls only at 10 µM (by protocol);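 active = percentage of spot-positive cells more than 3 SD above its plate mean, without a fluorescence outlier flag or 80% toxicity; inconclusive = no clear call, values can overlap the other calls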;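 note: spot-positive cell cutoff set from DMSO-treated cells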
Insulin prom inh: TRM-6 insulin promoter activity inhibition; TRM-6 cells (human fetal islet line), insulin promoter-eGFP reporter, imaging; reporter expression induced with tamoxifen; inhibition, % at 2 µM; 0.9% of 130,000 active; AID 1273;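 active = inhibition above the mean plus 3 SD, with well images judged a real hit on visual review, cut at about 60% in these data, passing the limit was not always enough; inconclusive = inhibition over the cutoff but images rejected on review; inactive = inhibition not above the cutoff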
Furin inh: human furin inhibition; P09958; inhibition, % at 20 µM or 30 µM; purified furin, fluorogenic substrate cleavage; AID 463115; 0.061% of 220,000 active; in the data active = inhibition above about 25%
Target sequence (P09958 108-714 limits assumed): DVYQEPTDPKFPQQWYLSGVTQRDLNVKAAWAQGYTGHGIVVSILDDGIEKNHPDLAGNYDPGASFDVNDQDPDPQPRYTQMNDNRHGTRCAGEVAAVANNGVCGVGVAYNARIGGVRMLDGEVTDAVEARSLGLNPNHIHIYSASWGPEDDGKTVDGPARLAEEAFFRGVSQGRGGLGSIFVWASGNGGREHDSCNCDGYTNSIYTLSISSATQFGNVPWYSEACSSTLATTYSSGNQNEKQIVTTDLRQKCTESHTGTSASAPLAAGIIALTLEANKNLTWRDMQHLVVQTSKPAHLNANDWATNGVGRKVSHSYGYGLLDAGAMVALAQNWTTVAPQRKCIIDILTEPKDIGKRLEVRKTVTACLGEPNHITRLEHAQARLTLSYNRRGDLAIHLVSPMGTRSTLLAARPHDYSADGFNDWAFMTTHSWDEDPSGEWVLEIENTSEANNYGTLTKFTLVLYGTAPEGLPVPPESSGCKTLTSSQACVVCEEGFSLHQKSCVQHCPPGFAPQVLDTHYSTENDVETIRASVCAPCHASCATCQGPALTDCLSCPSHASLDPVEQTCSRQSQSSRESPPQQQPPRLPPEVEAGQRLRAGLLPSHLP
HSV replic up: increases HSV replication in cells. HSV replication augmentation in cells, fold increase. 0.005% of 220,000 active. AID 1956. maximum fold increase; in the data active = maximum fold increase above about 1.5; inconclusive = no clear call, values can overlap the other calls; tested in PC3 cells
Dynein transport: dynein cargo transport inhibition | 3617.4 mouse cells, GR-EGFP nuclear translocation imaging; test concentration mostly 20 µM; stimulated with dexamethasone, 1 µM; stronger effect = lower value | z-score, hits read low | 0.47% of 220,000 active;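 active = plate z-score of nuclear minus cytoplasmic receptor signal below a set negative limit, without overly bright fluorescence or cell loss, cut at about -3.5 in these data, passing the limit was not always enough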;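 note: z-score of nuclear minus cytoplasmic ring GR-EGFP intensity difference per well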
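Also added: dexamethasone, 1.0 µM final. Medium: tet-free, stripped-serum medium. Detection: fixed, Hoechst-stained cells imaged at 10x for EGFP. Read-out: nuclear-to-cytoplasmic GR-EGFP distribution per well. Times: induction 48 h, compound 1 h, agonist 30 min.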
Ins promoter up: MIN6 insulin promoter up-regulation; MIN6 insulin promoter-GFP reporter, high-content imaging; stronger effect = higher value; z-score at 5 µM; 0.3% of 190,000 active; AID 1625;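 active = z-score above 3 at 5 µM with at least 500 cells counted in the well; inconclusive = wells under 500 cells, flagged as cytotoxic or low count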
* = called active by the depositor; i = inactive; ? = inconclusive; / = no result shown; + = active, no number. A selection: hits, their analogues and other compounds. The true share with any hit is near 2%.

SMILES	Autophagy HCS	Insulin prom inh	Furin inh	HSV replic up	Dynein transport	Ins promoter up
Cc1c(Cl)cccc1NC(=S)N(CCN(C)C)C(C)c1ccco1 (stereo not given)	/	/	-13.1	i	0.133	-0.6
COc1ccc(-c2[nH]n(-c3ccc([N+](=O)[O-])cc3)c(=O)c2C=NCc2ccccc2)cc1	+	0.0	-25.9	i	-0.688	/
CC(=O)Nc1cc2c(cc1C(=O)C(C)C)OCCO2	i	62.5	-11.6	i	0.945	-0.02
O=C(Nc1ccc2c(c1)OCO2)OCc1ccccc1	i	100.0*	11.0	i	0.989	1.49
CCOc1ccc(N2C(=O)CC(Sc3nc4ccc(OCC)cc4s3)C2=O)cc1 (stereo not given)	i	43.3	-26.1	i	-0.358	/
CCCC(=O)n1nc(-c2ccc(Cl)cc2)nc1SC	i	75.0*	-15.3	/	0.291	/
CC(c1ccccc1)n1c(-c2cccs2)nc2c(c(=O)c3ccccc3n2C)c1=O (stereo not given)	/	/	-21.0	i	0.546	0.76
CCOc1ccc(S(=O)(=O)N2c3ccccc3CC2C)cc1 (stereo not given)	+	-257.1	-5.0	i	0.199	?
C=CCNc1nc(N2CCCC2)nc2ccccc12	i	78.8*	-2.6	/	-0.849	-0.85
S=C(NC1CCCCCC1)NC1CCCC1	+	/	-30.0	i	-0.821	0.16
CC(C)(C=O)C1=CC(=O)c2ccccc2C1=O	i	-203.0	-24.7	i	-3.6*	-0.23
Cc1ccccc1-n1ccnc1SCC(=O)NCc1ccco1	i	/	-19.1	i	0.0557	0.18
CNc1nc(SC)nc2ccsc12	i	-3.3	-12.5	i	0.861	0.82
Cc1nc2oc(C(=O)c3ccc(Br)cc3)c(N)c2c2c1COC(C)(C)C2	+	63.6	-6.3	i	3.57	0.14
Cc1nc2ccc(S(=O)(=O)NCC(=O)N3CCCC(C)C3)cc2s1 (stereo not given)	i	72.7*	-17.9	i	-0.365	-0.35
O=C(/C=C/c1ccccc1)CC(O)(c1ccccc1)C(F)(F)F (stereo not given)	i	50.0	-23.3	i	-2.86	0.33
Cc1ccc(Nc2nc3c([nH]2)c(=O)n(C)c(=O)n3C)cc1	i	5.9	-2.0	i	-1.22	3.32*
CC(=O)Nc1ccc(NS(=O)(=O)c2cc([N+](=O)[O-])ccc2C)cc1	i	24.3	-11.8	i	-0.0278	1.33
O=C(c1ccc(Cl)cc1)c1cc([N+](=O)[O-])ccc1N1CCOCC1	+	/	-7.7	i	-0.422	0.32
COc1ccc(Nc2nc(N3CCCC3)nc3ccccc23)c(OC)c1	+	35.0	-5.7	i	-0.146	-1.81
Cc1cccc(-n2c(=O)c3c4c(sc3n3c(=S)[nH]nc23)CCC4)c1	+	-8.3	-17.4	i	0.946	-0.2
N#C/C(=C\c1cccc([N+](=O)[O-])c1)C(=O)NCc1cccnc1	i	-36.5	-16.3	i	0.27	-0.18
CC(=O)C(=Nc1ccccc1Cl)NNc1ccc(Cl)cc1	i	75.0*	0.4	i	-0.605	-1.32
CCn1c(C)c(C(C)=O)c(N2CCN(c3ccccc3)CC2)nc1=S	i	13.3	-14.6	i	-0.184	1.29
CC1=CC(c2ccc(Cl)cc2)n2nc(NC(=O)CCC(=O)O)nc2N1 (stereo not given)	/	/	-22.5	i	-0.442	0.03
SMILES	Autophagy HCS	Insulin prom inh	Furin inh	HSV replic up	Dynein transport	Ins promoter up
O=C(CN1C2=NCCCN2c2ccccc21)c1ccc([N+](=O)[O-])cc1	i	/	-26.9	i	-1.28	-0.99
Cc1nnc(SCc2nc3ccccc3s2)n1-c1ccccc1	i	-44.4	-5.7	i	-0.892	1.57
CCN(CC)CCCNc1oc(-c2cccc(Cl)c2)nc1C#N	+	13.5	-5.8	i	2.48	-0.9
Cc1ccnc(Sc2ccc([N+](=O)[O-])cc2[N+](=O)[O-])n1	i	50.0	-12.9	i	-4.78*	0.57
Cc1[nH]c2ccccc2c1/C=N/NC(N)=S	/	/	-6.8	i	-0.258	-0.42
CC(C)CCN1CCN(Cc2ccc(C#CCCO)cc2)CC1CCO (stereo not given)	i	/	-24.3	i	-0.497	-0.28
CC(NC(=O)C(=O)N/N=C/c1ccccc1)c1ccccc1 (stereo not given)	i	0.0	-21.4	i	-0.751	-0.09
O=C1S/C(=C/c2ccccc2)C(=O)N1CC(O)Cn1c2ccccc2c2ccccc21 (stereo not given)	i	-16.1	-4.2	i	-0.579	0.16
COc1cccc(Nc2c3c(nc4c(-c5ccccc5)c(C)nn24)CCC3)c1	i	93.8*	-1.6	i	0.0267	-0.14
Cc1ccccc1NC(=O)CSc1nnc(Cc2ccccc2)o1	i	75.0*	-16.7	i	-0.657	0.65
COc1cc(SC#N)ccc1N=Cc1c(C)[nH]n(-c2ccc(Cl)cc2)c1=O	+	-8.6	-5.1	i	-0.324	-2.31
COCC(=O)NC1(c2nnnn2CCOC(=O)Nc2ccc(Cl)cc2)CCCCC1	i	/	-27.3	i	0.0196	/
COc1cccc(N2CCN(c3ncnc4c3cnn4-c3ccc(C)cc3C)CC2)c1	+	/	-24.7	i	-1.23	0.31
CC(C)Sc1nc2ccccc2[nH]1	i	77.8*	-18.0	i	0.521	-0.61
CC1(C)c2ccccc2N2CCC(=O)NC21/C=C/c1ccco1 (stereo not given)	i	/	19.9	i	-0.745	-0.61
Nc1ccc(C(=O)Nc2cccc(N)c2)cc1	/	/	-25.5	i	0.374	-0.03
Cc1nn2c([nH]c(=O)c3ccccc32)c1C=O	i	-35.3	-18.6	i	-0.261	0.99
O=c1[nH]c2ccccc2n1C1=CCCC1	i	/	-19.6	i	0.514	1.28
COc1ccc(N(CC(=O)Nc2ccc(S(=O)(=O)N3CCOCC3)cc2)S(=O)(=O)c2ccc(F)cc2)cc1	i	/	-16.4	i	1.15	0.39
COc1ccc(CN2CCNC(=O)C2CC(=O)N(C)Cc2nccn2C)cc1OC (stereo not given)	i	/	-7.1	i	0.652	0.03
O=C(CSc1nnc2c3ccccc3c3ccccc3c2n1)Nc1ccccc1	+	/	-21.7	/	-0.799	-0.67
COc1ccc(NC(=O)/C(Cl)=C(/Cl)S(=O)Cc2ccc(Cl)cc2)cn1 (stereo not given)	i	-387.8	-13.8	i	-5.44*	-0.63
COC(=O)c1ccc(COC(=O)CCS(=O)(=O)c2ccc(C)cc2)cc1	i	/	-22.5	i	-0.751	0.5
Cc1nc(CN(C)C(=O)c2ccccc2OC2CCN(S(C)(=O)=O)CC2)cs1	+	/	-7.2	i	0.295	-0.16
CSCC[C@H](NC(=O)C(C)Oc1ccc(Cl)cc1)c1nc2ccccc2[nH]1 (stereo not given in full)	i	-71.9	-8.5	i	-0.835	/
Cc1ccc(N/C(N)=N/c2nc(C)cc(N3CCCCC3)n2)c(C)c1	i	/	-15.1	i	-0.315	-1.96
O=C(Nc1cccc([N+](=O)[O-])c1)Nc1cccs1	i	56.2	-13.8	i	0.464	-1.14
